Data published in publication PMC7733813 (Proceedings of the National Academy of Sciences of the …, 2020).
Where a SMILES comes first, the peptide text is derived from it. Bridges are numbered along the chain shown (N, C = ends). Roman numbers before positions name the chains, in order. [ ]: non-standard residue; d: D form. PEG3 = NCCOCCOCCOCCC(=O)O; Dap = NC[C@H](N)C(=O)O

How the values were obtained:
mouse PlxnB1 = biological target: T1, mouse PlxnB1 (Mus musculus, UniProt Q8CJH3); assay: Surface plasmon resonance; assay type: binding
T1 sequence (Q8CJH3 20-479 limits assumed): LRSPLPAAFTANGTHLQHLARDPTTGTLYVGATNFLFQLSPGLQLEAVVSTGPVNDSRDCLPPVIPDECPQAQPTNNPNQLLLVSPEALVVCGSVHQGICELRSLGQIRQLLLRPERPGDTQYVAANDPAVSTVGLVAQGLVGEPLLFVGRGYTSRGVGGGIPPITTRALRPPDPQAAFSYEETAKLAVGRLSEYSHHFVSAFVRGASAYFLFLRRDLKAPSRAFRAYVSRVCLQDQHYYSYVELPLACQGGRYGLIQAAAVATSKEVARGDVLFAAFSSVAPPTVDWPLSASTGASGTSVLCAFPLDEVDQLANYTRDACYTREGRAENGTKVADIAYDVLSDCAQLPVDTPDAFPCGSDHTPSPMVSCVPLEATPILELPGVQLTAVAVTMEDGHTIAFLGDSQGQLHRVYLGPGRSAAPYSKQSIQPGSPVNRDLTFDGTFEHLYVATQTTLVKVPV

[1] = system: mouse primary osteoblasts (calvarial cells); assay: Bone nodule formation in primary calvarial cells, alizarin red S staining; assay type: cell-based; conditions: 10 µg/mL mouse Sema4D-Fc; peptide 0.05, 0.5, 5 µM; 21 d
[2] = system: Col1a1, Alpl, Bglap expression in mouse primary osteoblasts; assay: qPCR of genes implicated in osteoblastic bone formation in primary osteoblasts; assay type: cell-based; conditions: with or without Sema4D-Fc, vs vehicle control
ovariectomized mice = assay type: in vivo, mouse; conditions: OVX mice, 5 µmol/kg i.v. once weekly, 4 wk, vs vehicle
Summary of the method: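 C57BL/6J ovariectomized mice, kept specific-pathogen-free, were given test compound i.v. once weekly for 4 wk. Sham-operated and vehicle groups served as controls. Bones were fixed in 70% ethanol and scanned by µCT, and 3D structural indices were computed. Undecalcified tibiae were embedded in glycol methacrylate and cut into 5 µm sections. Sections were stained with toluidine blue for osteoblast parameters and TRAP for osteoclast parameters. Data are mean ± SEM.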

CC[C@H](C)[C@@H]1NC(=O)[C@H](Cc2ccc(O)cc2)NC(=O)[C@@H]2CCCN2C(=O)[C@H](CCCNC(=N)N)NC(=O)[C@@H](Cc2c[nH]c3ccccc23)NC(=O)CSC[C@@H](C(=O)NCC(=O)NCCOCCOCCOCCC(=O)NC[C@H](NC(=O)CCOCCOCCOCCNC(=O)CNC(=O)[C@@H]2CSCC(=O)N[C@H](Cc3c[nH]c4ccccc34)C(=O)N[C@@H](CCCNC(=N)N)C(=O)N3CCC[C@H]3C(=O)N[C@@H](Cc3ccc(O)cc3)C(=O)N[C@@H]([C@@H](C)CC)C(=O)N[C@@H](CCC(=O)O)C(=O)N[C@@H](CCCNC(=N)N)C(=O)N[C@@H](Cc3c[nH]c4ccccc34)C(=O)N[C@@H]([C@@H](C)O)C(=O)NCC(=O)N[C@@H](CCCNC(=N)N)C(=O)N[C@@H](CC(C)C)C(=O)N[C@@H]([C@@H](C)CC)C(=O)N[C@@H](C(C)C)C(=O)N2)C(N)=O)NC(=O)[C@H](C(C)C)NC(=O)[C@H]([C@@H](C)CC)NC(=O)[C@H](CC(C)C)NC(=O)[C@H](CCCNC(=N)N)NC(=O)CNC(=O)[C@H]([C@@H](C)O)NC(=O)[C@H](Cc2c[nH]c3ccccc23)NC(=O)[C@H](CCCNC(=N)N)NC(=O)[C@H](CCC(=O)O)NC1=O [PB1d6A9] (I: {CH2CO}-[dW]RPYIERWTGRLIVCG[PEG3][Dap]-NH2 / II: {CH2CO}-[dW]RPYIERWTGRLIVCG[PEG3]; amide I:18-II:C; thioether I:N-I:15, II:N-II:15)
Kd (mouse PlxnB1): 0.2 nM
decrease in dissociation rate of dimer over monomer, mouse PlxnB1 (mouse PlxnB1; PB1d6A9 vs PB1m6A9): 10 fold
improvement in KD of dimer over monomer, mouse PlxnB1 (mouse PlxnB1; PB1d6A9 vs PB1m6A9): ~220 fold
increase in association rate of dimer over monomer, mouse PlxnB1 (mouse PlxnB1; PB1d6A9 vs PB1m6A9): 22 fold
bone nodule formation (alizarin red S) [1]: dose-dependent increases in bone formation
expression of Col1a1, Alpl and Bglap [2]: enhanced
bone loss, µCT of femurs (ovariectomized mice): clear suppression of bone loss
